# T1: MBP-scRev7 (Saccharomyces cerevisiae, UniProt P38927)
# T1 sequence (P38927 1-245): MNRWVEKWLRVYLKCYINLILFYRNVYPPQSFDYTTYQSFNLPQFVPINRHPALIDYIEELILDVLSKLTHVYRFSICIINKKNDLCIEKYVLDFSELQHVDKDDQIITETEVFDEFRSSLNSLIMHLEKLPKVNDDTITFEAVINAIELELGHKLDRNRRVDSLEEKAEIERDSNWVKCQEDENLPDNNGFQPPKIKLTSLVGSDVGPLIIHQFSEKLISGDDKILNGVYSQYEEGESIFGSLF
# T2: scRev7 fused to the maltose binding protein (MBP-scRev7) (S. cerevisiae, UniProt P38927 1-245)
# T2 sequence: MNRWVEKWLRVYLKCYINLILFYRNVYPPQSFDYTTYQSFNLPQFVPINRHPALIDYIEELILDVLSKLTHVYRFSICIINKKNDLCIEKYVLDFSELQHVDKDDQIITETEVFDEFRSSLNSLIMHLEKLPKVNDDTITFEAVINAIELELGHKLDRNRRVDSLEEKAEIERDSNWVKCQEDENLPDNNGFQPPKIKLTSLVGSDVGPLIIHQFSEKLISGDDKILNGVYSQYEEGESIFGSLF
# T3: scRev3-RBM12 (residues 510-629), co-expressed with scRev7 (S. cerevisiae, UniProt P14284 510-629)
# T3 sequence: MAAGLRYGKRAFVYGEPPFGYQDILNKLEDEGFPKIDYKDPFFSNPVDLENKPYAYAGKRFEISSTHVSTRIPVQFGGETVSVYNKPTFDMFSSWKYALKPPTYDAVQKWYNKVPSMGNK
# T4: truncated scRev3 fragment containing RBM2, but not RBM1 (residues 545-629) (S. cerevisiae, UniProt P14284 545-629)
# T4 sequence: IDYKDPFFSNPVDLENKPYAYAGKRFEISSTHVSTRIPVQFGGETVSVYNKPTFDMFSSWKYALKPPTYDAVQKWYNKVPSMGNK
# B1: His-tagged scRev7 (S. cerevisiae Rev7) (natural protein)
# chain: MNRWVEKWLRVYLKCYINLILFYRNVYPPQSFDYTTYQSFNLPQFVPINRHPALIDYIEELILDVLSKLTHVYRFSICIINKKNDLCIEKYVLDFSELQHVDKDDQIITETEVFDEFRSSLNSLIMHLEKLPKVNDDTITFEAVINAIELELGHKLDRNRRVDSLEEKAEIERDSNWVKCQEDENLPDNNGFQPPKIKLTSLVGSDVGPLIIHQFSEKLISGDDKILNGVYSQYEEGESIFGSLF
# How the values were obtained:
# scRev7 [1] = assay: SEC oligomeric state and stoichiometry; set-up: species or system S. cerevisiae; details: 20 mM Tris, 100 mM NaCl, 2 mM EDTA, 1 mM DTT, pH 8
# Method in brief: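 scRev7 (MCS-1) co-expressed with scRev3 fragments or mutants (MCS-2) from pETDuet-1 in E. coli BL21(DE3); empty MCS-2 for apo-scRev7. Grown in 1L LB at 37 °C, induced with 1 mM IPTG at 20 °C overnight. Lysed by sonication in 20 mM sodium phosphate, 300 mM NaCl, 10 mM imidazole. Cobalt affinity, then Superdex 75 or 200 SEC with comparison of elution volumes.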
# MBP-scRev7 = biological target: T1, MBP-scRev7; assay: ITC of scRev3 peptides titrated into MBP-scRev7; format: binding, S. cerevisiae; details: 25 °C, 50 mM Tris, 100 mM NaCl, pH 8.4, 300 μM peptide titrated into 30 μM MBP-scRev7 in 2.5 μl increments, Fig. S5C
# [2] = biological target: T2, scRev7 fused to the maltose binding …; assay: ITC
# [3] = biological target: B1; assay: AUC
# [4] = biological target: T3, scRev3-RBM12 (residues 510-629), …; assay: AUC
# [5] = biological target: T4, truncated scRev3 fragment containing …; assay: SEC
# scRev7 [6] = assay: Y2H of scRev7 and scRev3 fragments; format: binding, S. cerevisiae; details: scRev7-AD with scRev3 fragment-BD; yeast PJ694-A, 5 to 7 days at 30 °C
# Method in brief: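 GAL4 AD and BD fusions of scRev7 and scRev3 RBM1, RBM2 or RBM12 (WT or mutant), tested in both orientations. Cells were transformed with 2.0 ug of each vector and grown in -LW broth at 30 °C for 3 to 5 days. They were then pelleted, resuspended in sterile water to normalise OD, serially diluted, and plated on -LW and -AHLW. Controls were empty vectors (negative) and AD/BD-fused mouse Rev7 dimerization (positive).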
molecule,measurement,setting,value
"scRev7/scRev3-RBM2: scRev7 co-expressed with scRev3-RBM2, 1:1 complex",SEC elution volume comparison,scRev7 [1],elute at similar volumes
apo-scRev7: scRev7 overexpressed alone (MCS-2 of pETDuet-1 empty),SEC elution volume comparison,scRev7 [1],elute at similar volumes
"scRev3-zipper: scRev3-zipper (residues 573–594), linker region preceding RBM2 (SSTHVSTRIPVQFGGETVSVYN)",binding (heat release),MBP-scRev7,no heat release that would be consistent with binding
scRev7/scRev3-RBM1: scRev7 co-expressed with scRev3-RBM1,SEC elution volume comparison,scRev7 [1],elute at similar volumes
KPTFDMFSSWKYALKPPTYDAVQKWYNKVPSMGNK [scRev3-RBM2 peptide (residues 595-629) used for ITC],stoichiometry N,[2],1
"KPTFDMFSSWKYALKPPTYDAVQKWYNKVPSMGNK (domain or fragment) [scRev3-RBM2 (residues 595-629), co-expressed with scRev7]",stoichiometry N,[3],1
MAAGLRYGKRAFVYGEPPFGYQDILNKLEDEGFPK [scRev3-RBM1 peptide (residues 510-544) used for ITC],stoichiometry N,[2],1
B1,stoichiometry N,[4],2 scRev7 per scRev3-RBM12
same,stoichiometry N,[5],1
"scRev3-RBM12: scRev3-RBM12 (residues 510–629), longer scRev3 construct containing both RBMs (protein) MAAGLRYGKRAFVYGEPPFGYQDILNKLEDEGFPKIDYKDPFFSNPVDLENKPYAYAGKRFEISSTHVSTRIPVQFGGETVSVYNKPTFDMFSSWKYALKPPTYDAVQKWYNKVPSMGNK",growth on -AHLW plates,scRev7 [6],"yeast grew on plates lacking adenine, histidine, leucine, and tryptophan"
